Experimental data as given in ChEMBL document CHEMBL5303300, “EUbOPEN Chemogenomics Library - Multiplex” (2023).
Several values for one entry are separate records, joined by “and”; a condition that tells them apart may be missing. Equal values may be shown once.

Tests used:
Format in all cases: toxicity, cell-based
[1] = system: HEK-293T; test: Multiplex assay against HEK293T; details: human, 10 µM, compound concentration 10 uM, number of replicates 2
In short: (§1)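 Hoechst33342, BioTracker Green Microtubule Cytoskeleton Dye, MitoTracker Red and Annexin V Alexa Fluor 680 were added to live cells at seeding, and imaging on a CQ1 microscope at 37°C and 5% CO2 followed compound addition. Gating by CellPathfinder machine learning separated cells into Hoechst high-intensity objects or normal cells, then normal cells into healthy, pyknosed or fragmented nuclei, then pyknosed cells into mitotic or apoptotic. Per cents of healthy-nucleus cells are reported for the tubulin, mitochondrial-mass and membrane-permeability phenotypes.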

[2] = system: U2OS; test: Multiplex assay against U2OS; details: human, 10 µM, compound concentration 10 uM, number of replicates 2; in short: as §1
[3] = system: Fibroblast; test: Multiplex assay against human fibroblast; details: 10 µM, compound concentration 10 uM, number of replicates 2; in short: as §1

CNC(=O)c1nn(C)c2c1C(C)(C)Cc1cnc(Nc3ccc(N4CCN(C)CC4)cc3)nc1-2 [MILCICLIB]
Population Apoptotic (%) ([1]; 12 h): 71% and 63% and 94% and 80% | Population Fragmented Nuclei (%) ([1]; 12 h): 2% and 5% and 0% | Population Healthy Nuclei (%) ([1]; 12 h): 86% and 83% and 89% and 90% | Population Hoechst High Intensity Objects (%) ([1]; 12 h): 16% and 14% and 15% and 12% | Population Membrane Permeable-Phenotype (%) ([1]; 12 h): 3% and 1% and 0% and 2% | Population Mitochondria Different-Phenotype (%) ([1]; 12 h): 81% and 80% and 79% and 71% | Population Normal (%) ([1]; 12 h): 83% and 85% and 84% and 87% | Population Pyknosed Nuclei (%) ([1]; 12 h): 10% and 7% and 8% | Population Tubulin-Different-Phenotype (%) ([1]; 12 h): 94% and 95% and 91% | Total Cell Count ([1]; 12 h): 247 and 254 and 304 and 272 | Population Apoptotic (%) ([1]; 24 h): 73% and 83% and 95% and 70% | Population Fragmented Nuclei (%) ([1]; 24 h): 3% and 4% and 1% | Population Healthy Nuclei (%) ([1]; 24 h): 91% and 89% and 88% and 93% | Population Hoechst High Intensity Objects (%) ([1]; 24 h): 16% and 15% and 14% | Population Membrane Permeable-Phenotype (%) ([1]; 24 h): 2% and 0% and 1% | Population Mitochondria Different-Phenotype (%) ([1]; 24 h): 86% and 85% and 82% and 78% | Population Normal (%) ([1]; 24 h): 83% and 84% and 85% | Population Pyknosed Nuclei (%) ([1]; 24 h): 5% and 6% | Population Tubulin-Different-Phenotype (%) ([1]; 24 h): 93% and 92% and 90% | Total Cell Count ([1]; 24 h): 355 and 365 and 395 | Population Apoptotic (%) ([1]; 48 h): 82% and 77% and 88% and 76% | Population Fragmented Nuclei (%) ([1]; 48 h): 3% and 1% | Population Healthy Nuclei (%) ([1]; 48 h): 90% and 88% and 93% | Population Hoechst High Intensity Objects (%) ([1]; 48 h): 19% and 16% and 11% and 14% | Population Membrane Permeable-Phenotype (%) ([1]; 48 h): 2% and 1% and 0% | Population Mitochondria Different-Phenotype (%) ([1]; 48 h): 91% and 90% and 94% and 89% | Population Mitotic Cells (%) ([1]; 48 h): 17% and 22% and 12% and 23% | Population Normal (%) ([1]; 48 h): 80% and 83% and 88% and 85% | Population Pyknosed Nuclei (%) ([1]; 48 h): 5% and 8% and 6% and 4% | Population Tubulin-Different-Phenotype (%) ([1]; 48 h): 93% and 89% and 88% | Total Cell Count ([1]; 48 h): 395 and 386 and 413 and 401 | Population Apoptotic (%) ([2]; 12 h): 66% and 80% and 69% and 62% | Population Healthy Nuclei (%) ([2]; 12 h): 67% [middle of 4 runs] | Population Hoechst High Intensity Objects (%) ([2]; 12 h): 0% | Population Mitochondria Different-Phenotype (%) ([2]; 12 h): 50% and 57% and 45% and 40% | Population Mitotic Cells (%) ([2]; 12 h): 33% and 19% and 30% and 37% | Population Normal (%) ([2]; 12 h): 100% and 99% | Population Pyknosed Nuclei (%) ([2]; 12 h): 39% [middle of 4 runs] | Population Tubulin-Different-Phenotype (%) ([2]; 12 h): 85% and 92% and 76% and 74% | Population Apoptotic (%) ([2]; 24 h): 85% and 89% and 80% | Population Healthy Nuclei (%) ([2]; 24 h): 50% [middle of 4 runs] | Population Hoechst High Intensity Objects (%) ([2]; 24 h): 0% | Population Mitochondria Different-Phenotype (%) ([2]; 24 h): 78% and 64% and 65% and 59% | Population Mitotic Cells (%) ([2]; 24 h): 14% and 10% and 19% | Population Normal (%) ([2]; 24 h): 100% and 99% | Population Pyknosed Nuclei (%) ([2]; 24 h): 57% and 43% and 45% and 36% | Population Tubulin-Different-Phenotype (%) ([2]; 24 h): 78% and 92% and 77% and 69% | Population Apoptotic (%) ([2]; 48 h): 93% and 84% and 92% and 89% | Population Healthy Nuclei (%) ([2]; 48 h): 26% [middle of 4 runs] | Population Hoechst High Intensity Objects (%) ([2]; 48 h): 0% and 1% | Population Membrane Permeable-Phenotype (%) ([2]; 48 h): 28% and 36% and 26% | Population Mitochondria Different-Phenotype (%) ([2]; 48 h): 100% and 54% and 69% | Population Mitotic Cells (%) ([2]; 48 h): 6% and 15% and 7% and 10% | Population Normal (%) ([2]; 48 h): 100% and 98% | Population Pyknosed Nuclei (%) ([2]; 48 h): 76% and 42% and 68% and 57% | Population Tubulin-Different-Phenotype (%) ([2]; 48 h): 71% and 81% and 77% | Population Apoptotic (%) ([3]; 12 h): 44% and 41% and 38% and 43% | Population Fragmented Nuclei (%) ([3]; 12 h): 8% and 14% and 10% and 12% | Population Healthy Nuclei (%) ([3]; 12 h): 78% and 69% and 75% and 76% | Population Hoechst High Intensity Objects (%) ([3]; 12 h): 0% | Population Membrane Permeable-Phenotype (%) ([3]; 12 h): 10% and 5% and 9% and 11% | Population Mitochondria Different-Phenotype (%) ([3]; 12 h): 6% and 10% and 4% | Population Mitotic Cells (%) ([3]; 12 h): 56% and 58% and 61% | Population Normal (%) ([3]; 12 h): 99% and 100% | Population Pyknosed Nuclei (%) ([3]; 12 h): 12% and 16% and 13% and 10% | Population Tubulin-Different-Phenotype (%) ([3]; 12 h): 77% and 75% and 67% and 55% | Total Cell Count ([3]; 12 h): 202 and 150 and 248 and 210 | Population Apoptotic (%) ([3]; 24 h): 50% and 39% and 52% | Population Fragmented Nuclei (%) ([3]; 24 h): 18% and 13% and 19% | Population Healthy Nuclei (%) ([3]; 24 h): 71% and 74% and 70% and 73% | Population Hoechst High Intensity Objects (%) ([3]; 24 h): 0% | Population Membrane Permeable-Phenotype (%) ([3]; 24 h): 6% and 0% and 4% and 3% | Population Mitochondria Different-Phenotype (%) ([3]; 24 h): 7% and 9% and 11% and 6% | Population Mitotic Cells (%) ([3]; 24 h): 50% and 60% and 47% | Population Normal (%) ([3]; 24 h): 99% and 100% | Population Pyknosed Nuclei (%) ([3]; 24 h): 9% and 12% and 7% | Population Tubulin-Different-Phenotype (%) ([3]; 24 h): 75% and 71% and 65% and 55% | Total Cell Count ([3]; 24 h): 250 and 149 and 287 and 240 | Population Apoptotic (%) ([3]; 48 h): 60% and 63% and 72% and 73% | Population Fragmented Nuclei (%) ([3]; 48 h): 16% and 21% and 20% and 22% | Population Healthy Nuclei (%) ([3]; 48 h): 71% and 58% and 67% and 63% | Population Hoechst High Intensity Objects (%) ([3]; 48 h): 0% | Population Membrane Permeable-Phenotype (%) ([3]; 48 h): 7% and 6% and 3% and 2% | Population Mitochondria Different-Phenotype (%) ([3]; 48 h): 11% and 9% and 13% and 6% | Population Mitotic Cells (%) ([3]; 48 h): 40% and 36% and 27% and 26% | Population Normal (%) ([3]; 48 h): 100% | Population Pyknosed Nuclei (%) ([3]; 48 h): 12% and 20% and 13% | Population Tubulin-Different-Phenotype (%) ([3]; 48 h): 66% and 57% and 56% and 48% | Total Cell Count ([3]; 48 h): 241 and 162 and 294 and 249
